Key:
[1] = biological target: T1, 5-hydroxytryptamine receptor 1A (Rattus norvegicus, UniProt P19327); test: Displacement of [3H]-8-OH-DPAT from 5-HT1A receptor in Sprague-Dawley albinus rat cerebral cortex membranes after 15 mins; format: cell membranes, Membrane
T1 sequence (P19327 whole entry): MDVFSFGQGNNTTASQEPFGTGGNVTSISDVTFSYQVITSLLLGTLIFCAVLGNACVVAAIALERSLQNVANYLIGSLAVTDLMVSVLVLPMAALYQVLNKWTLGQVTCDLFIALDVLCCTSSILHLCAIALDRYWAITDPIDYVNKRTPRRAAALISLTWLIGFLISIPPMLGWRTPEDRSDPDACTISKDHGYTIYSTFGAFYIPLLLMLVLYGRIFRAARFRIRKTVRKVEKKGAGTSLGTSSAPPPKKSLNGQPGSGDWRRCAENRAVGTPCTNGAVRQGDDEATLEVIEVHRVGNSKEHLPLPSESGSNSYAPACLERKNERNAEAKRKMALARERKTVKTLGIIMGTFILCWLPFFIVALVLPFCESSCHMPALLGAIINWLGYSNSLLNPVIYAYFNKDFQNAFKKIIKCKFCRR

[2] = biological target: T2, 5-hydroxytryptamine receptor 3A (Rattus norvegicus, UniProt P35563); test: Displacement of [3H]-LY278584 from 5HT3 receptor in Sprague-Dawley albinus rat cerebral cortex membranes after 30 mins; format: cell membranes, Membrane
T2 sequence (P35563 whole entry): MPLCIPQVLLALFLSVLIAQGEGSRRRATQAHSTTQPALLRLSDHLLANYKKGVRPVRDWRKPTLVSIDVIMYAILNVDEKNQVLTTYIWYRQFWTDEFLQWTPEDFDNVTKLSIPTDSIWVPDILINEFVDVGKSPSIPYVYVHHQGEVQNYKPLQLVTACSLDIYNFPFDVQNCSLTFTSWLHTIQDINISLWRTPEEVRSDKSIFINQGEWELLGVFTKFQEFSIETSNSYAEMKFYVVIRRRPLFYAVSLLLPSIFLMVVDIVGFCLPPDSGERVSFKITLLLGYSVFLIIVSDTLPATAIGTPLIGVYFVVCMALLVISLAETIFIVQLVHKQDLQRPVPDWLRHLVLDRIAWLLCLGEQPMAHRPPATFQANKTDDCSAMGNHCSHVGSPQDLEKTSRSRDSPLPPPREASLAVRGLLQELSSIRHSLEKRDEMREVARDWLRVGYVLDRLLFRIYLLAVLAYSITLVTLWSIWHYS

[3] = biological target: 5-hydroxytryptamine receptor 4 (Rattus norvegicus, UniProt Q62758); test: Displacement of [3H]GR113808 from 5HT4 receptor in Sprague-Dawley albinus rat striatal membranes after 30 mins by scintillation counting; format: cell membranes, Membrane
5-hydroxytryptamine receptor 4, sequence (Q62758 whole entry): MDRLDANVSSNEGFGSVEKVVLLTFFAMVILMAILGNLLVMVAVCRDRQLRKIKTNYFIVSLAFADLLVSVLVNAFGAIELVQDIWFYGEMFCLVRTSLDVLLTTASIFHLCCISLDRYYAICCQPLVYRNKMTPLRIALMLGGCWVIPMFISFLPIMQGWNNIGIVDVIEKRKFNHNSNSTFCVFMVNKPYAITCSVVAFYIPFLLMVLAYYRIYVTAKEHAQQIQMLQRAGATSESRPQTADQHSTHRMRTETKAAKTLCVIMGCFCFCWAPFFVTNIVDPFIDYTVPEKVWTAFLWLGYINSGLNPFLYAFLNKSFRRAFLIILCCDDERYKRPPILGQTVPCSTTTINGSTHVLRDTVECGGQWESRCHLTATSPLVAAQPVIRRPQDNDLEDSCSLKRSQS

[4] = biological target: T3, 5-hydroxytryptamine receptor 1A (Homo sapiens, UniProt P08908); test: Agonist activity at human 5HT1A receptor expressed in human HeLa cells assessed as inhibition of forskolin-stimulated cAMP production […] measured after 2 hrs by RIA; format: functional, cell-based
T3 sequence (P08908 whole entry): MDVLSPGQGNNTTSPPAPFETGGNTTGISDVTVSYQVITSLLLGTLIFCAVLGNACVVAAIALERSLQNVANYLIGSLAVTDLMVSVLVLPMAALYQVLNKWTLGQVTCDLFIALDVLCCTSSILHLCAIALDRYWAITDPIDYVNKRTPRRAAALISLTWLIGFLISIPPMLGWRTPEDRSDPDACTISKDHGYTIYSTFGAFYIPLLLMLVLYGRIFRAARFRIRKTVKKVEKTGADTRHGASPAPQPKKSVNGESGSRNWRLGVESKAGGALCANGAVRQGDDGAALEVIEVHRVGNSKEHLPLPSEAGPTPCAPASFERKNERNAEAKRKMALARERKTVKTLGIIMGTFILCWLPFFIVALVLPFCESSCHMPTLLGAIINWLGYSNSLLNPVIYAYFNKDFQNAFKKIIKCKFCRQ
Outline: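 HeLa cells stably expressing the h5-HT1AR, grown in DMEM with 2 mM glutamine, 1 mM pyruvate and 10% heat-inactivated FCS, and used after 2–3 days at about 7.5 × 10^4 cells/well. After a PBS wash, cells were incubated 10 min in PBS with 0.5 mM isobutylmethylxanthine and 10 μM forskolin, with or without compound. The reaction was stopped with ice-cold ethanol, extracted 2 h and lyophilized; cAMP was measured by RIA.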

[5] = Neuroprotective activity in Wistar rat hippocampi primary neuronal cells assessed as protection against serum-deprivation induced cell death at 10 uM after 24 hrs by MTT assay; format: functional, Hippocampus, Primary neuron
Outline: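 Mixed neuron-glia cultures from E18 Wistar rat hippocampi (Neurobasal plus 10% FCS), used at 11 days in vitro. Medium replaced by saline to withdraw serum; cells held 24 h with compound. Cell survival measured by MTT reduction, expressed as % protection.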

D(2) dopamine receptor = D(2) dopamine receptor (Rattus norvegicus, UniProt P61169); test: Displacement of [3H]spiperone from dopamine D2 receptor in Sprague-Dawley albinus rat striatal membranes after 15 mins; format: cell membranes, Membrane
D(2) dopamine receptor, sequence (P61169 whole entry): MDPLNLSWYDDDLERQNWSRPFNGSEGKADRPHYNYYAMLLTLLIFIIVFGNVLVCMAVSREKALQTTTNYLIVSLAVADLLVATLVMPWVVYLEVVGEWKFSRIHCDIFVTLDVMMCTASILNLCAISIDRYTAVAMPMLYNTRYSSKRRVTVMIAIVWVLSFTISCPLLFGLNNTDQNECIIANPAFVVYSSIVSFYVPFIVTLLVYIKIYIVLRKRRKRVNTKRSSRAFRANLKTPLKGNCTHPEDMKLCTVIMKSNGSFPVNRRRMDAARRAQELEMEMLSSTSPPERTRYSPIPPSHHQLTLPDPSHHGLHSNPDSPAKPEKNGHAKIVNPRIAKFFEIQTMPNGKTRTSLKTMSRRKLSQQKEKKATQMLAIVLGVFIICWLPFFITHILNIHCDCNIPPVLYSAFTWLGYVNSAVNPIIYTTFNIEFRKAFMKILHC

Question: Which results are given for Cl.O=C1C2CCCN2C(=O)CN1CCCCNCC1CCc2ccccc2O1 (stereo unspecified)?
Answer: Ki [1]: 21 nM; Ki [2]: > 1000 nM; Ki [3]: > 1000 nM; EC50 [4]: 123 nM; Activity [5]: 13%; Ki (D(2) dopamine receptor): > 1000 nM

— ChEMBL document CHEMBL1926607 (J Med Chem, 2011)
